ChEMBL document CHEMBL2311264, “Synthesis and anticancer activity of heteroaromatic linked 4β-amido podophyllotoxins as apoptotic inducing agents” (Bioorg Med Chem Lett, 2013)
Active and inactive are the calls of the source. The calls are words filed in the database; no cut-off is given here.

Assays:
HT-29 = experiment: Cytotoxicity against human HT-29 cells after 72 hrs by MTT assay; format: functional, cell-based; details: HT-29, 72 h
A549 [1] = experiment: Cytotoxicity against human A549 cells […] by MTT assay; format: functional, cell-based
B16 = experiment: Cytotoxicity against mouse B16 cells […] by MTT assay; format: functional, cell-based
ACHN = experiment: Cytotoxicity against human ACHN cells […] by MTT assay; format: functional, cell-based
HeLa = experiment: Cytotoxicity against human HeLa cells […] by MTT assay; format: functional, cell-based
A549 [2] = experiment: Induction of cell cycle arrest in human A549 cells assessed as G2/M phase cells at 1 uM by FACS analysis (reference value: 9.89%); format: functional
A549 [3] = experiment: Induction of cell cycle arrest in human A549 cells assessed as S phase cells at 1 uM by FACS analysis (reference value: 3.69%); format: functional
A549 [4] = experiment: Induction of cell cycle arrest in human A549 cells assessed as sub G1 phase cells at 1 uM by FACS analysis (reference value: 1.08%); format: functional
A549 [5] = experiment: Induction of cell cycle arrest in human A549 cells assessed as G1 phase cells at 1 uM by FACS analysis (reference value: 85.33%); format: functional
A549 [6] = experiment: Induction of apoptosis in human A549 cells assessed as nuclear fragmentation at 3 uM after 24 hrs by Hoechst staining method; format: functional, cell-based
Method in brief: (§1)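 Cells were seeded at 10,000 per coverslip and grown 24 h, then treated 24 h. Vehicle control was 0.001% DMSO; etoposide was the standard. Hoechst at […] with 4% paraformaldehyde was added for 30 min at 37 °C. Random fields were imaged by fluorescence microscopy and apoptotic cells scored manually by cytoplasmic condensation, apoptotic bodies, nuclear fragmentation and relative fluorescence.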

A549 [7] = experiment: Induction of cell cycle arrest in human A549 cells assessed as S phase cells at 3 uM by FACS analysis (reference value: 3.69%); format: functional
A549 [8] = experiment: Induction of apoptosis in human A549 cells assessed as DNA fragmentation at 3 uM after 48 hrs by agarose gel electrophoretic analysis; format: functional, cell-based
Method in brief: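 Cells were seeded at 1 × 10^6/well and grown 48 h, then treated 48 h. Cells were pelleted and lysed. Lysate was given SDS and RNase-A at 56 °C for 2 h, then proteinase K at 37 °C for 2 h. DNA was precipitated with ammonium acetate and cold ethanol, washed with 80% ethanol and dissolved in TE. Laddering was read on 2% agarose gel in TE; 50 bp marker.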

A549 [9] = experiment: Induction of apoptosis in human A549 cells assessed as increase in caspase3 activity at 3 uM after 48 hrs relative to control; format: functional
Method in brief: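 A-549 cells were seeded at 2.5 × 10^6/well and treated 48 h alongside etoposide, then scraped and lysed on ice. Supernatant was mixed with 2X assay buffer and Ac-DEVD-AFC substrate for 1 h. Fluorescence (ex 400, em 505 nm) was read every 5 min, normalized to Bradford protein and expressed as fold over control. Two experiments, each in triplicate.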

A549 [10] = experiment: Induction of cell cycle arrest in human A549 cells assessed as G1 phase cells at 3 uM by FACS analysis (reference value: 85.33%); format: functional
A549 [11] = experiment: Induction of cell cycle arrest in human A549 cells assessed as G2/M phase cells at 3 uM by FACS analysis (reference value: 9.89%); format: functional
A549 [12] = experiment: Induction of apoptosis in human A549 cells assessed as apoptotic bodies at 3 uM after 24 hrs by Hoechst staining method; format: functional, cell-based; method in brief: as §1
A549 [13] = experiment: Induction of apoptosis in human A549 cells assessed as increase in fluorescence at 3 uM after 24 hrs by Hoechst staining method relative to control; format: functional, cell-based; method in brief: as §1
A549 [14] = experiment: Induction of cell cycle arrest in human A549 cells assessed as sub G1 phase cells at 3 uM by FACS analysis (reference value: 1.08%); format: functional
A549 [15] = experiment: Induction of apoptosis in human A549 cells assessed as cytoplasmic condensation at 3 uM after 24 hrs by Hoechst staining method; format: functional, cell-based; method in brief: as §1

SMILES | IC50 (HT-29) [µM] | IC50 (A549 [1]) [µM] | IC50 (B16) [µM] | IC50 (ACHN) [µM] | IC50 (HeLa) [µM] | further results
COc1cc([C@@H]2c3cc4c(cc3[C@@H](NC(=O)c3cc(-c5ccc(F)cc5)[nH]n3)[C@H]3COC(=O)[C@H]23)OCO4)cc(OC)c1OC | 26.3 | 21.2 | 26.1 | 18.3 | 15.2 | 
COc1cc(-c2cc(C(=O)N[C@@H]3c4cc5c(cc4[C@@H](c4cc(OC)c(OC)c(OC)c4)[C@H]4C(=O)OC[C@@H]43)OCO5)n[nH]2)cc(OC)c1OC | 16.8 | 15.2 | 18.3 | 27.1 | 11.5 | 
COc1cc([C@@H]2c3cc4c(cc3[C@@H](NC(=O)c3cc(-c5ccc([N+](=O)[O-])cc5)on3)[C@H]3COC(=O)[C@H]23)OCO4)cc(OC)c1OC | 22.6 | 17.9 | 16.8 | 26.4 | 7.5 | 
COc1ccc(-c2cc(C(=O)N[C@@H]3c4cc5c(cc4[C@@H](c4cc(OC)c(OC)c(OC)c4)[C@H]4C(=O)OC[C@@H]43)OCO5)nc3cc(-c4ccccc4)nn23)cc1OC | 14.5 | 17.3 | 10.7 | 19.3 | 14.4 | 
COc1ccc(-c2cc(C(=O)N[C@@H]3c4cc5c(cc4[C@@H](c4cc(OC)c(OC)c(OC)c4)[C@H]4C(=O)OC[C@@H]43)OCO5)n[nH]2)cc1OC | 36.3 | 39.5 | 45.3 | 31.6 | 25.1 | 
COc1cc([C@@H]2c3cc4c(cc3[C@@H](NC(=O)c3cc(-c5ccc(Cl)c(Cl)c5)on3)[C@H]3COC(=O)[C@H]23)OCO4)cc(OC)c1OC | 11.2 | 31.1 | 22.7 | 16.8 | 12.6 | 
COc1ccc(-c2cc(C(=O)N[C@@H]3c4cc5c(cc4[C@@H](c4cc(OC)c(OC)c(OC)c4)[C@H]4C(=O)OC[C@@H]43)OCO5)nc3cc(-c4ccccc4)nn23)cc1 | 5.7 | 11.2 | 18.3 | 17.3 | 8.9 | 
COc1cc([C@@H]2c3cc4c(cc3[C@H](O)[C@H]3COC(=O)[C@H]23)OCO4)cc(OC)c1OC [PODOFILOX] | 1.02 | 3.6 | 2.5 | 2.3 | 2.8 | Activity (A549 [2]): 16.24%; Activity (A549 [3]): 3.67%; Activity (A549 [4]): 1.83%; Activity (A549 [5]): 78.31%
COc1ccc(-c2cc(C(=O)N[C@@H]3c4cc5c(cc4[C@@H](c4cc(OC)c(OC)c(OC)c4)[C@H]4C(=O)OC[C@@H]43)OCO5)no2)cc1 | 32.1 | 38.1 | 22.5 | 30.3 | 11.2 | 
COc1cc([C@@H]2c3cc4c(cc3[C@@H](NC(=O)c3cc(-c5ccc(F)c(F)c5)[nH]n3)[C@H]3COC(=O)[C@H]23)OCO4)cc(OC)c1OC | 10.8 | 15.8 | 25.6 | 32.5 | 14.9 | 
COc1cc([C@@H]2c3cc4c(cc3[C@@H](NC(=O)c3cc(-c5ccccc5)[nH]n3)[C@H]3COC(=O)[C@H]23)OCO4)cc(OC)c1OC | 26.5 | 28.9 | 16.3 | 30.2 | 7.5 | 
COc1cc([C@@H]2c3cc4c(cc3[C@@H](NC(=O)c3cc(-c5ccc([N+](=O)[O-])cc5)[nH]n3)[C@H]3COC(=O)[C@H]23)OCO4)cc(OC)c1OC | 20.6 | 19.4 |  | 23.5 | 14.6 | 
COc1cc([C@@H]2c3cc4c(cc3[C@@H](NC(=O)c3cc(-c5ccc(F)cc5)on3)[C@H]3COC(=O)[C@H]23)OCO4)cc(OC)c1OC | 19.9 | 20.6 | 23.5 | 15.6 | 16.6 | 
COc1cc([C@@H]2c3cc4c(cc3[C@@H](NC(=O)c3cc(-c5ccc(F)c(F)c5)on3)[C@H]3COC(=O)[C@H]23)OCO4)cc(OC)c1OC | 14.1 | 12.7 | 27.5 | 16.4 | 21.2 | 
COc1cc([C@@H]2c3cc4c(cc3[C@@H](O[C@@H]3O[C@@H]5CO[C@@H](C)O[C@H]5[C@H](O)[C@H]3O)[C@H]3COC(=O)[C@H]23)OCO4)cc(OC)c1O [ETOPOSIDE] |  | 2.8 | 1.39 |  | 1.52 | Activity (A549 [6]): Active; Activity (A549 [7]): 2.42%; Activity (A549 [8]): Active; fold change (FC) (A549 [9]): 6; Activity (A549 [2]): 32.33%; Activity (A549 [10]): 31.49%; Activity (A549 [11]): 57.86%; Activity (A549 [12]): Active; Activity (A549 [3]): 4.1%; Activity (A549 [13]): Active; Activity (A549 [14]): 8.3%; Activity (A549 [4]): 1.25%; Activity (A549 [15]): Active; Activity (A549 [5]): 62.32%
COc1ccc(-c2cc(C(=O)N[C@@H]3c4cc5c(cc4[C@@H](c4cc(OC)c(OC)c(OC)c4)[C@H]4C(=O)OC[C@@H]43)OCO5)n[nH]2)cc1 | 8.4 | 5.3 | 9.5 | 11.6 | 9.4 | 
COc1cc(-c2cc(C(=O)N[C@@H]3c4cc5c(cc4[C@@H](c4cc(OC)c(OC)c(OC)c4)[C@H]4C(=O)OC[C@@H]43)OCO5)no2)cc(OC)c1OC | 25.1 | 19.8 | 23.4 | 34.2 | 18.4 | 
COc1cc([C@@H]2c3cc4c(cc3[C@@H](NC(=O)c3cc(-c5ccc([N+](=O)[O-])cc5)n5nc(-c6ccccc6)cc5n3)[C@H]3COC(=O)[C@H]23)OCO4)cc(OC)c1OC | 10.9 | 10.6 | 18.4 | 17.7 | 12.1 | 
COc1cc(-c2cc(C(=O)N[C@@H]3c4cc5c(cc4[C@@H](c4cc(OC)c(OC)c(OC)c4)[C@H]4C(=O)OC[C@@H]43)OCO5)nc3cc(-c4ccccc4)nn23)cc(OC)c1OC | 9.2 | 9.5 | 12.7 | 13.8 | 13.7 | 
COc1cc([C@@H]2c3cc4c(cc3[C@@H](NC(=O)c3cc(-c5ccc(C)cc5)on3)[C@H]3COC(=O)[C@H]23)OCO4)cc(OC)c1OC | 27.9 | 24.7 | 20.3 | 28.5 | 5.26 | 
COc1cc([C@@H]2c3cc4c(cc3[C@@H](NC(=O)c3cc(-c5ccc(C)cc5)[nH]n3)[C@H]3COC(=O)[C@H]23)OCO4)cc(OC)c1OC | 26.5 | 22.3 | 16.6 | 25.8 | 16.9 | 
COc1cc([C@@H]2c3cc4c(cc3[C@@H](NC(=O)c3cc(-c5ccccc5)on3)[C@H]3COC(=O)[C@H]23)OCO4)cc(OC)c1OC | 19.5 | 13.6 | 16.3 | 17.5 | 5.9 | 
COc1ccc(-c2cc(C(=O)N[C@@H]3c4cc5c(cc4[C@@H](c4cc(OC)c(OC)c(OC)c4)[C@H]4C(=O)OC[C@@H]43)OCO5)no2)cc1OC | 38.4 | 23.1 | 12.7 | 23.1 | 13.3 | 
